The structures appear in SMILES notation.

As usually defined, the Aqueous solubility is the dissolved amount per volume that the medium holds. The IC50 is the concentration at which inhibition is half-maximal.

Data set [1] can be described thus: Determination of aqueous solubility. The format is physicochemical. As to conditions: Milli-Q water, room temperature. The method, boiled down: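 Modified OECD method. Saturated solutions made in Milli-Q water at room temperature with repeated ultrasonication. Undissolved material removed through a 0.45 μm filter. Filtrate diluted in 1 % HNO3, and platinum quantified by ICP-MS (RF 1500 W, 194Pt/195Pt monitored, Re internal isotope, 10 replicates) to calculate solubility.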

The nature of data set [2]: Lipophilicity as chromatographic retention factor log kw. Type of data set: physicochemical. The following applies: RP-HPLC, extrapolated to 0 % MeOH. Summed up:
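RP-HPLC on a C18 column (4.6 × 250 mm, 5 μm) at 25 °C, 1 ml/min, isocratic 0.1 % TFA(aq)/MeOH, UV 210 nm, with uracil for dead time t0. Each compound run in triplicate at ≥3 MeOH compositions; k = (tR − t0)/t0. log kw obtained by linear extrapolation of log k versus %MeOH to 0 % MeOH.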

A short description of data set [3]: Lipophilicity as n-octanol/water partition coefficient. Type of data set: physicochemical. The following applies: shake flask. Summed up:
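Modified OECD shake-flask method. Compound dissolved in water pre-saturated with 1-octanol, and aqueous Pt measured by ICP-MS after dilution in 1 % HNO3. Solution then mixed 1:1 with water-saturated 1-octanol and shaken 1 h. After phase separation, aqueous Pt re-measured; octanol content taken as the loss from the stock to give log Po/w.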

Data set [4] relates to murine leukemia model L1210. In words: Cytotoxicity assay. The following applies: read-out: IC50 mean ± SD, L1210; MTT assay, 72 h exposure. The format is cell-based. Summed up:
(§1)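 Cells (L1210 in RPMI 1640; CT-26 in DMEM/F12; both with 10 % FCS, 37 °C, 5 % CO2) seeded at 2 × 10^3/well and allowed 24 h recovery. 10 mM DMSO stocks serially diluted in medium; final DMSO ≤0.5 %. After 72 h exposure, viability read by MTT (EZ4U). IC50 reported as mean ± SD of at least three independent experiments.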
A general note: Tetrazolium dyes change colour on reduction, which living cells bring about.

Data set [5] deals with murine colon cancer cell model CT-26. As to the kind of experiment: Cytotoxicity assay. Type of data set: cell-based. The following applies: MTT assay, 72 h exposure; for IC50: read-out: IC50 mean ± SD, CT-26. The method, boiled down:
as §1

Data set [6] is described as follows: Tissue distribution of platinum after single dose oral administration. The format is in vivo, Balb/c mice. As to conditions: 2 h after single oral dose 40 mg/kg, mice.
The format of data set [7] is in vivo, Balb/c mice. The following applies: CT-26-bearing mice.
A further data set deals with CH1. As to conditions: read-out: IC50 (CH1); MTT assay, 96 h exposure; cited from earlier work.
A further data set relates to SW480. As to conditions: read-out: IC50 (SW480); MTT assay, 96 h exposure; cited from earlier work.
For the next data set, the system named is A549. The following applies: read-out: IC50 (A549); MTT assay, 96 h exposure; cited from earlier work.
Data set [8] can be described thus: SEC-ICP-MS study in mice serum after single dose oral administration. Type of data set: in vivo. As to conditions: serum 2 h after single oral dose. The method, boiled down:
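Balb/c mice dosed orally once at 40 mg/kg (water, 1 % DMSO). Under anesthesia at 2 h, blood taken by heart puncture; serum isolated (3000 rpm, 10 min, twice), stored at −20 °C, then diluted in PBS. SEC on Superdex 200 (10–600 kDa), 100 mmol/l ammonium acetate pH 7.4, 0.7 ml/min, with online ICP-MS Pt trace. References: compounds in PBS, fresh or after 1 and 24 h at 37 °C.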

The subject of another data set is CT-26 cells. As to the kind of experiment: Anticancer activity against CT-26 cells in vivo. On the set-up: species or system Balb/c mice. The following applies: CT-26-bearing mice, i.p. days 4, 7, 11, 14; 8.5 mg/kg for 1, 10 mg/kg for 2. Summed up:
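CT-26 cells (5 × 10^5) injected s.c. into right flank of female Balb/c mice. Test compound given i.p. as freshly prepared aqueous solution on days 4, 7, 11 and 14. Daily distress checks. Tumor size measured regularly by caliper; volume = length × width²/2. Mice sacrificed at day 15, 24 h after last dose.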

The conditions of data set [9]: 15 min after oral application, clinical trials; cited from earlier work.
For data set [10] the following is noted: cited from earlier work.

In data set [1], `CC[NH][Pt]([Cl])([Cl])([NH]CC)([O]C(=O)CCC(=O)OCC)[O]C(=O)CCC(=O)OCC` [Compound 1, (OC-6-33)-dichloridobis((4-ethoxy)-4-oxobutanoato)bis(ethylamine)platinum(IV)] had an Aqueous solubility of 1940 ± 20 µg/mL. The “Lipophilicity (log kw)” value in data set [2] is on record as 2.87 ± 0.01. Besides, the “Lipophilicity (log Po/w)” value in data set [3] is 0.72 ± 0.03. For the same compound, the IC50 in data set [4] worked out at 1500 ± 400 nM. The IC50 in data set [5] was found to be 5700 ± 200 nM. In data set [6], the “Percentage of platinum amount found in serum relative to the administered platinum dose” value was ~ 16 % Pt, the “Platinum level in blood pellet” value is given as ~ 1 μg/g, the “Platinum level in kidneys” value was ~ 4 μg/g and the “Platinum level in liver” value is reported as ~ 9 μg/g. Also, in data set [6], the “Platinum level in lungs” value is on record as ~ 1 μg/g and the “Platinum level in serum” value was ~ 2 μg/ml. Further, the “Increase of platinum level in tumor at the higher oral dose” value in data set [7] (51.7 vs 34.1 mg/kg p.o., multiple dose) is “up to 30%”. For the same compound, the IC50 in the data set on CH1 is 61 ± 15 nM. In the data set with SW480, the IC50 is 300 ± 50 nM. The half-maximal inhibitory concentration (IC50) in the data set with A549 is 1000 ± 400 nM.
For the compound `[NH2][Pt]1([NH2])([O]C(=O)CCC(=O)NC2CCCC2)([O]C(=O)CCC(=O)NC2CCCC2)[O]C(=O)C2(CCC2)C(=O)[O]1` [Compound 2, (OC-6-33)-diammine(cyclobutane-1,1-dicarboxylato)bis((4-cyclopentylamino)-4-oxobutanoato)platinum(IV)], in [1], the Aqueous solubility amounted to 10200 ± 40 µg/mL. Also, the “Lipophilicity (log kw)” value in data set [2] is recorded as 2.99 ± 0.06. Moreover, in data set [3], the “Lipophilicity (log Po/w)” value is recorded as 0.77 ± 0.06. The IC50 in data set [4] was above 50000 nM; in data set [5], above 50000 nM; with CH1, 15000 ± 5000 nM; in the data set with SW480 it was above 500000 nM; in the data set with A549 it was above 500000 nM. For the same compound, the “Percentage of platinum amount found in serum relative to the administered platinum dose” value in data set [6] is reported as ~ 1.5 % Pt. Further, in data set [6], the “Platinum accumulation in all organ samples” value was “less than 0.5 μg/g”. For the same compound, the “Platinum level in serum” value in data set [6] is recorded as ~ 0.15 μg/ml. Besides, the “Free intact platinum(IV) complex in serum” value in [8] is on record as ~ 5%. In addition, the “In vivo anticancer activity (tumor volume), intraperitoneal application” value in the data set with CT-26 cells is “inactive”. In data set [7] (10 mg/kg i.p. vs 40 mg/kg p.o., multiple dose), the “Platinum in liver, kidney and serum after i.p. versus oral administration” value is reported as “tenfold higher”. For the same compound, the “Platinum concentrations in all tissues after oral application” value in data set [7] (multiple dose p.o. 40 mg/kg, day 15) is below 0.5 µg/g.
Regarding `CC(=O)[O][Pt]([NH2])([Cl])([Cl])([NH]C1CCCCC1)[O]C(C)=O` [Satraplatin, (OC-6-43)-bis(acetato)amminedichlorido(cyclohexylamine)platinum(IV), reference compound], the Aqueous solubility in data set [1] came out at 100 ± 10 µg/mL. Further, the “Lipophilicity (log kw)” value in [2] is 1.49 ± 0.03. Also, the “Lipophilicity (log Po/w)” value in [3] turned out to be 0.23 ± 0.01. Moreover, the IC50 in data set [4] was 2500 ± 200 nM; in data set [5] it was 2900 ± 300 nM; in the data set with CH1, 100 ± 20 nM; with SW480, 1500 ± 100 nM; in the data set with A549, 6400 ± 400 nM. In [5], the “Fold more active than 1 in CT-26 cells” value is given as ~ 2 fold. Further, the “Percentage of platinum amount found in serum relative to the administered platinum dose” value in data set [6] is ~ 4 % Pt. For the same compound, in [6], the “Times lower platinum concentrations in the investigated tissues than compound 1” value is recorded as 2-3 times. Besides, the “Presence of intact parent drug in serum” value in [8] is “absence of intact satraplatin”. Further, the “Parent drug in patients' plasma ultrafiltrate” value in data set [9] is reported as “no parent drug was detected”.
For `N.N.O=C([O-])C1(C(=O)[O-])CCC1.[Pt+2]` [carboplatin], the “Injected dose recovered in urine” value in data set [10] is around 90%.

Values taken from publication PMC4351919 (Journal of biological inorganic chemistry : JBIC : a …, 2014).
